Experimental data: ChEMBL document CHEMBL1157589, “Antifungal 3,5-disubstituted furanones: From 5-acyloxymethyl to 5-alkylidene derivatives” (Bioorg Med Chem, 2010)
Converted amounts (≈) assume the structure as drawn. Each block holds one compound with its values, some of them ahead of it.

Key:
Assay type in all cases: functional
Pichia kudriavzevii [1] = experiment: Antifungal activity against Candida krusei ATCC 6258 after 48 hrs by microdilution method; conditions: ATCC 6258, 48 h
In short: (§1)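 Yeasts held on Sabouraud dextrose agar. MIC by NCCLS M27-A broth microdilution in RPMI 1640 with L-glutamine, buffered with 0.165 M MOPS to pH 7.0. Compounds in DMSO (≤2% final), twofold dilutions 500–0.48. Final inoculum 5 × 10³ ± 0.2 cfu mL⁻¹. Incubated at 35 °C; absorbance at 540 nm read at 24 and 48 h. MIC is 80% growth inhibition versus control; run twice in duplicate.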

Candida parapsilosis [2] = experiment: Antifungal activity against Candida parapsilosis ATCC 22019 after 24 hrs by microdilution method; conditions: Lodderomyces parapsilosis, ATCC 22019, 24 h; in short: as §1
Aspergillus fumigatus [3] = experiment: Antifungal activity against Aspergillus fumigatus 231 after 24 hrs by microdilution method; conditions: Aspergillus fumigatus, 231, 24 h
In short: (§2)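 Filamentous strains held on Sabouraud dextrose agar. NCCLS M27-A broth microdilution in RPMI 1640 with L-glutamine and 0.165 M MOPS, pH 7.0. DMSO diluent ≤2% final; twofold dilutions 500–0.48. Inoculum 5 × 10³ ± 0.2 cfu mL⁻¹ final.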

Candida albicans [4] = experiment: Antifungal activity against Candida albicans ATCC 44859 after 24 hrs by microdilution method; conditions: ATCC 44859, 24 h; in short: as §1
Lichtheimia corymbifera [5] = experiment: Antifungal activity against Absidia corymbifera 272 after 48 hrs by microdilution method; conditions: Lichtheimia corymbifera, 272, 48 h; in short: as §2
Trichosporon beigelii [6] = experiment: Antifungal activity against Trichosporon beigelii 1188 after 48 hrs by microdilution method; conditions: Trichosporon beigelii, 1188, 48 h; in short: as §1
Nakaseomyces glabratus [7] = experiment: Antifungal activity against Candida glabrata 20/I after 48 hrs by microdilution method; in short: as §1
Candida parapsilosis [8] = experiment: Antifungal activity against Candida parapsilosis ATCC 22019 after 48 hrs by microdilution method; conditions: Lodderomyces parapsilosis, ATCC 22019, 48 h; in short: as §1
Pichia kudriavzevii [9] = experiment: Antifungal activity against Candida krusei ATCC 6258 after 24 hrs by microdilution method; conditions: ATCC 6258, 24 h; in short: as §1
Clavispora lusitaniae [10] = experiment: Antifungal activity against Candida lusitaniae 2446/I after 24 hrs by microdilution method; in short: as §1
Pichia kudriavzevii [11] = experiment: Antifungal activity against Candida krusei E28 after 24 hrs by microdilution method; conditions: E28, 24 h; in short: as §1
Nakaseomyces glabratus [12] = experiment: Antifungal activity against Candida glabrata 20/I after 24 hrs by microdilution method; in short: as §1
Clavispora lusitaniae [13] = experiment: Antifungal activity against Candida lusitaniae 2446/I after 48 hrs by microdilution method; in short: as §1
Candida tropicalis [14] = experiment: Antifungal activity against Candida tropicalis 156 after 24 hrs by microdilution method; conditions: Candida tropicalis, 156, 24 h; in short: as §1
Candida tropicalis [15] = experiment: Antifungal activity against Candida tropicalis 156 after 48 hrs by microdilution method; conditions: Candida tropicalis, 156, 48 h; in short: as §1
Candida albicans [16] = experiment: Antifungal activity against Candida albicans ATCC 44859 after 48 hrs by microdilution method; conditions: ATCC 44859, 48 h; in short: as §1
Aspergillus fumigatus [17] = experiment: Antifungal activity against Aspergillus fumigatus 231 after 48 hrs by microdilution method; conditions: Aspergillus fumigatus, 231, 48 h; in short: as §2
Candida albicans [18] = experiment: Antifungal activity against Candida albicans ATCC 90028 after 48 hrs by microdilution method; conditions: ATCC 90028, 48 h; in short: as §1
Pichia kudriavzevii [19] = experiment: Antifungal activity against Candida krusei E28 after 48 hrs by microdilution method; conditions: E28, 48 h; in short: as §1
Candida albicans [20] = experiment: Antifungal activity against Candida albicans ATCC 90028 after 24 hrs by microdilution method; conditions: ATCC 90028, 24 h; in short: as §1
Trichosporon beigelii [21] = experiment: Antifungal activity against Trichosporon beigelii 1188 after 24 hrs by microdilution method; conditions: Trichosporon beigelii, 1188, 24 h; in short: as §1
[22] = system: Trichophyton mentagrophytes; experiment: Antifungal activity against Trichophyton mentagrophytes 445 after 120 hrs by microdilution method; conditions: Trichophyton mentagrophytes, 445, 120 h
In short: (§3)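 Dermatophyte held on Sabouraud dextrose agar. M27-A microdilution in MOPS-buffered (0.165 M, pH 7.0) RPMI 1640 with L-glutamine. DMSO ≤2% final; twofold dilutions 500–0.48. Inoculum 5 × 10³ ± 0.2 cfu mL⁻¹ final. Incubated at 35 °C; MIC read visually at 72 and 120 h as 80% inhibition of control growth; determined twice in duplicate.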

[23] = system: Trichophyton mentagrophytes; experiment: Antifungal activity against Trichophyton mentagrophytes 445 after 72 hrs by microdilution method; conditions: Trichophyton mentagrophytes, 445, 72 h; in short: as §3
Lichtheimia corymbifera [24] = experiment: Antifungal activity against Absidia corymbifera 272 after 24 hrs by microdilution method; conditions: Lichtheimia corymbifera, 272, 24 h; in short: as §2

- MIC95 (Pichia kudriavzevii [1]): 0.14 µM (≈ 0.129 µg/mL)
- MIC95 (Candida parapsilosis [2]): 0.03 µM (≈ 0.0277 µg/mL)
- MIC95 (Aspergillus fumigatus [3]): 0.18 µM (≈ 0.166 µg/mL)
- MIC95 (Candida albicans [4]): 0.03 µM (≈ 0.0277 µg/mL)
- MIC95 (Lichtheimia corymbifera [5]): 2.16 µM (≈ 2 µg/mL)
- MIC95 (Trichosporon beigelii [6]): 1.8 µM (≈ 1.66 µg/mL)
- MIC95 (Nakaseomyces glabratus [7]): 0.09 µM (≈ 0.0832 µg/mL)
- MIC95 (Candida parapsilosis [8]): 0.14 µM (≈ 0.129 µg/mL)
- MIC95 (Pichia kudriavzevii [9]): 0.14 µM (≈ 0.129 µg/mL)
- MIC95 (Clavispora lusitaniae [10]): 0.14 µM (≈ 0.129 µg/mL)
- MIC95 (Pichia kudriavzevii [11]): 0.14 µM (≈ 0.129 µg/mL)
- MIC95 (Nakaseomyces glabratus [12]): 0.03 µM (≈ 0.0277 µg/mL)
- MIC95 (Clavispora lusitaniae [13]): 0.27 µM (≈ 0.25 µg/mL)
- MIC95 (Candida tropicalis [14]): 0.09 µM (≈ 0.0832 µg/mL)
- MIC95 (Candida tropicalis [15]): 0.11 µM (≈ 0.102 µg/mL)
- MIC95 (Candida albicans [16]): 0.06 µM (≈ 0.0554 µg/mL)
- MIC95 (Aspergillus fumigatus [17]): 0.23 µM (≈ 0.213 µg/mL)
- MIC95 (Candida albicans [18]): 0.14 µM (≈ 0.129 µg/mL)
- MIC95 (Pichia kudriavzevii [19]): 0.18 µM (≈ 0.166 µg/mL)
- MIC95 (Candida albicans [20]): 0.07 µM (≈ 0.0647 µg/mL)
Structure (SMILES): C[C@@H]1[C@H](O)[C@@H](C)/C=C/C=C/C=C/C=C/C=C/C=C/C=C/[C@H](O[C@@H]2O[C@H](C)[C@@H](O)[C@H](N)[C@@H]2O)C[C@@H]2O[C@](O)(C[C@@H](O)C[C@@H](O)[C@H](O)CC[C@@H](O)C[C@@H](O)CC(=O)O[C@H]1C)C[C@H](O)[C@H]2C(=O)O [AMPHOTERICIN B]

- MIC80 (Pichia kudriavzevii [1]): 15.6 µM (≈ 6.62 µg/mL)
- MIC80 (Candida parapsilosis [2]): 7.81 µM (≈ 3.31 µg/mL)
- MIC80 (Aspergillus fumigatus [3]): 3.9 µM (≈ 1.65 µg/mL)
- MIC80 (Candida albicans [4]): 0.97 µM (≈ 0.411 µg/mL)
- MIC80 (Lichtheimia corymbifera [5]): 62.5 µM (≈ 26.5 µg/mL)
- MIC80 (Trichosporon beigelii [6]): 62.5 µM (≈ 26.5 µg/mL)
- MIC80 (Nakaseomyces glabratus [7]): 1.95 µM (≈ 0.827 µg/mL)
- MIC80 (Candida parapsilosis [8]): 31.2 µM (≈ 13.3 µg/mL)
- MIC80 (Pichia kudriavzevii [9]): 7.81 µM (≈ 3.31 µg/mL)
- MIC80 (Clavispora lusitaniae [10]): 7.81 µM (≈ 3.31 µg/mL)
- MIC80 (Pichia kudriavzevii [11]): 7.81 µM (≈ 3.31 µg/mL)
- MIC80 (Nakaseomyces glabratus [12]): 1.95 µM (≈ 0.827 µg/mL)
- MIC80 (Trichosporon beigelii [21]): 7.81 µM (≈ 3.31 µg/mL)
- MIC80 [22]: 1.95 µM (≈ 0.827 µg/mL)
- MIC80 (Clavispora lusitaniae [13]): 15.6 µM (≈ 6.62 µg/mL)
- MIC80 (Candida tropicalis [14]): 7.81 µM (≈ 3.31 µg/mL)
- MIC80 (Candida tropicalis [15]): 15.6 µM (≈ 6.62 µg/mL)
- MIC80 (Candida albicans [16]): 1.95 µM (≈ 0.827 µg/mL)
- MIC80 (Aspergillus fumigatus [17]): 15.6 µM (≈ 6.62 µg/mL)
- MIC80 (Candida albicans [18]): 7.81 µM (≈ 3.31 µg/mL)
- MIC80 [23]: 1.95 µM (≈ 0.827 µg/mL)
- MIC80 (Pichia kudriavzevii [19]): 15.6 µM (≈ 6.62 µg/mL)
- MIC80 (Lichtheimia corymbifera [24]): 31.2 µM (≈ 13.3 µg/mL)
- MIC80 (Candida albicans [20]): 3.9 µM (≈ 1.65 µg/mL)
Structure (SMILES): O=C1OC(COc2cccc(Br)c2)C=C1c1ccc(Br)cc1 (centres undefined)
